Measured values reported in ChEMBL document CHEMBL1122426, “Radioiodine-labeled N,N-dimethyl-N'-(2-hydroxy-3-alkyl-5-iodobenzyl)-1,3-propanediamines for brain perfusion imaging” (J Med Chem, 1983).
Each block holds one compound with its values, some of them ahead of it.

How the values were obtained:
Rattus norvegicus [1] = test: Biodistribution of I-125 labeled compound in rat blood, 1 hr after intravenous injection. value expressed in average % dose per organ; type: ADME, organism-based; details: in vivo
Rattus norvegicus [2] = test: Biodistribution of I-125 labeled compound in rat blood, 2 min after intravenous injection. value expressed in average % dose per organ; type: ADME, organism-based; details: in vivo
Rattus norvegicus [3] = test: Biodistribution of I-125 labeled compound in rat brain, 1 hr after intravenous injection. value expressed in average % dose per organ; type: ADME, organism-based; details: in vivo
Rattus norvegicus [4] = test: Biodistribution of I-125 labeled compound in rat brain to blood ratio, 2 min after intravenous injection. value expressed in % dose per gram ratio; type: ADME, organism-based
Outline: (§1)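 Rats given I-125 diamine iv; tissue activity at 2 min or 1 h compared with diluted injected-dose aliquots. % dose per gram approximated as % dose per organ divided by mean organ weight (brain 1.65 g; blood 18 g). Ratio taken from the per-gram values.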

Rattus norvegicus [5] = test: Biodistribution of I-125 labeled compound in rat liver, 1 hr after intravenous injection. value expressed in average % dose per organ; type: ADME, organism-based; details: in vivo
Rattus norvegicus [6] = test: Biodistribution of I-125 labeled compound in rat liver, 2 min after intravenous injection. value expressed in average % dose per organ; type: ADME, organism-based; details: in vivo
Rattus norvegicus [7] = test: Biodistribution of I-125 labeled compound in rat lungs, 1 hr after intravenous injection. value expressed in average % dose per organ; type: ADME, organism-based, Lung; details: in vivo
Rattus norvegicus [8] = test: Biodistribution of I-125 labeled compound in rat thyroid, 2 min after intravenous injection. value expressed in average % dose per organ; type: ADME, organism-based, Thyroid gland; details: in vivo
Rattus norvegicus [9] = test: Biodistribution of I-125 labeled compound in rat brain, 2 min after intravenous injection. value expressed in average % dose per organ; type: ADME, organism-based; details: in vivo
Rattus norvegicus [10] = test: Biodistribution of I-125 labeled compound in rat heart, 1 hr after intravenous injection. value expressed in average % dose per organ; type: ADME, organism-based; details: in vivo
Rattus norvegicus [11] = organism: Rattus norvegicus; test: Distribution coefficient at pH 7.0 in rat; type: ADME, organism-based
Outline: (§2)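 Octanol/buffer partition: I-125 labeled diamine mixed with 3 g each of 1-octanol and 0.1 M phosphate buffer at pH 7.0 or 7.4, vortexed 3× 1 min, centrifuged 5 min. Two 0.5 g samples of each layer counted. Value is cpm/g octanol over cpm/g buffer, usually repeated three times.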

Rattus norvegicus [12] = organism: Rattus norvegicus; test: Distribution coefficient at pH 7.4 in rat; type: ADME, organism-based; outline: as §2
Rattus norvegicus [13] = test: Biodistribution of I-125 labeled compound in rat thyroid, 1 hr after intravenous injection. value expressed in average % dose per organ; type: ADME, organism-based, Thyroid gland; details: in vivo
[14] = The protein binding ability of compound was expressed in Percent free; type: ADME; details: read-out: % free
Outline: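 Binding to pooled human serum was measured by equilibrium dialysis. 0.4 mL serum and 0.4 mL 0.15 M phosphate buffer, pH 7.4, were separated by a membrane, and 0.025 μCi radiolabeled diamine was added on the buffer side. Cells were rotated at 37 °C for 18 h, and aliquots from both sides were weighed and counted. % free = buffer/serum radioactivity concentration ratio × 100. The membrane was also counted.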

Rattus norvegicus [15] = test: Biodistribution of I-125 labeled compound in rat lungs, 2 min after intravenous injection. value expressed in average % dose per organ; type: ADME, organism-based, Lung; details: in vivo
Rattus norvegicus [16] = test: Biodistribution of I-125 labeled compound in rat muscle, 1 hr after intravenous injection. value expressed in average % dose per organ; type: ADME, organism-based, Muscle tissue; details: in vivo
Rattus norvegicus [17] = test: Biodistribution of I-125 labeled compound in rat muscle, 2 min after intravenous injection. value expressed in average % dose per organ; type: ADME, organism-based, Muscle tissue; details: in vivo
Rattus norvegicus [18] = test: Biodistribution of I-125 labeled compound in rat heart, 2 min after intravenous injection. value expressed in average % dose per organ; type: ADME, organism-based; details: in vivo
Rattus norvegicus [19] = test: Biodistribution of I-125 labeled compound in rat brain to blood ratio, 1 hr after intravenous injection. value expressed in % dose per gram ratio; type: ADME, organism-based; outline: as §1
Rattus norvegicus [20] = test: Biodistribution of I-125 labeled compound in rat blood, 1 hr after intravenous injection. value expressed in average % dose per organ; value may range from 1.13 to 1.60; type: ADME, organism-based; details: in vivo
Rattus norvegicus [21] = test: Biodistribution of I-125 labeled compound in rat blood, 2 min after intravenous injection. value expressed in average % dose per organ; value may range from 4.84 to 5.25; type: ADME, organism-based; details: in vivo
Rattus norvegicus [22] = test: Biodistribution of I-125 labeled compound in rat brain to blood ratio, 2 m in after intravenous injection. value expressed in % dose per gram ratio; type: ADME, organism-based; outline: as §1
Rattus norvegicus [23] = test: Biodistribution of I-125 labeled compound in rat heart, 2 min after intravenous injection. value expressed in average % dose per organ; value may range from 1.95 to 2.54; type: ADME, organism-based; details: in vivo
Rattus norvegicus [24] = test: Biodistribution of I-125 labeled compound in rat liver, 1 hr after intravenous injection. value expressed in average % dose per organ; value may range from 8.10 to 10.6; type: ADME, organism-based; details: in vivo
Rattus norvegicus [25] = test: Biodistribution of I-125 labeled compound in rat brain, 1 hr after intravenous injection. value expressed in average % dose per organ; value may range from 1.39 to 1.47; type: ADME, organism-based; details: in vivo
Rattus norvegicus [26] = test: Biodistribution of I-125 labeled compound in rat liver, 2 min after intravenous injection. value expressed in average % dose per organ; value may range from 8.10 to 8.95; type: ADME, organism-based; details: in vivo
Rattus norvegicus [27] = test: Biodistribution of I-125 labeled compound in rat thyroid, 1 hr after intravenous injection. value expressed in average % dose per organ; value may range from 0.18 to 0.25; type: ADME, organism-based, Thyroid gland; details: in vivo
Rattus norvegicus [28] = test: Biodistribution of I-125 labeled compound in rat thyroid, 2 min after intravenous injection. value expressed in average % dose per organ; value may range from 0.13 to 0.20; type: ADME, organism-based, Thyroid gland; details: in vivo
Rattus norvegicus [29] = test: Biodistribution of I-125 labeled compound in rat brain, 2 min after intravenous injection. value expressed in average % dose per organ; value may range from 1.28 to 1.56; type: ADME, organism-based; details: in vivo
Rattus norvegicus [30] = test: Biodistribution of I-125 labeled compound in rat heart, 1 hr after intravenous injection. value expressed in average % dose per organ; value may range from 1.54 to 1.76; type: ADME, organism-based; details: in vivo
Rattus norvegicus [31] = test: Biodistribution of I-125 labeled compound in rat muscle, 2 min after intravenous injection. value expressed in average % dose per organ; value may range from 7.52 to 9.77; type: ADME, organism-based, Muscle tissue; details: in vivo
Rattus norvegicus [32] = test: Biodistribution of I-125 labeled compound in rat lungs, 1 hr after intravenous injection. value expressed in average % dose per organ; value may range from 14.0 to 17.9; type: ADME, organism-based, Lung; details: in vivo
Rattus norvegicus [33] = test: Biodistribution of I-125 labeled compound in rat muscle, 1 hr after intravenous injection. value expressed in average % dose per organ; value may range from 11.9 to 16.0; type: ADME, organism-based, Muscle tissue; details: in vivo
Rattus norvegicus [34] = test: Biodistribution of I-125 labeled compound in rat lungs, 2 min after intravenous injection. value expressed in average % dose per organ; value may range from 36.9 to 42.9; type: ADME, organism-based, Lung; details: in vivo

Average dose per organ (Rattus norvegicus [1]): 2.79%
Average dose per organ (Rattus norvegicus [2]): 4.16%
Average dose per organ (Rattus norvegicus [3]): 1.67%
Ratio (Rattus norvegicus [4]): 4.31%
Average dose per organ (Rattus norvegicus [5]): 7.38%
Average dose per organ (Rattus norvegicus [6]): 11.7%
Average dose per organ (Rattus norvegicus [7]): 15.4%
Average dose per organ (Rattus norvegicus [8]): 0.17%
Average dose per organ (Rattus norvegicus [9]): 1.67%
Average dose per organ (Rattus norvegicus [10]): 1.33%
Distribution coefficient (Rattus norvegicus [11]): 522
Distribution coefficient (Rattus norvegicus [12]): 1390
Average dose per organ (Rattus norvegicus [13]): 0.2%
fraction unbound [14]: 0.0607
Average dose per organ (Rattus norvegicus [15]): 28.2%
Average dose per organ (Rattus norvegicus [16]): 14.1%
Average dose per organ (Rattus norvegicus [17]): 6.44%
Average dose per organ (Rattus norvegicus [18]): 3.16%
Ratio (Rattus norvegicus [19]): 6.43%
Structure (SMILES): CN(C)CCCNCc1cc(I)cc(C(C)(C)C)c1O

Average dose per organ (Rattus norvegicus [20]): 1.33%
Average dose per organ (Rattus norvegicus [21]): 5.05%
Ratio (Rattus norvegicus [22]): 2.96%
Average dose per organ (Rattus norvegicus [23]): 2.15%
Average dose per organ (Rattus norvegicus [24]): 9.74%
Average dose per organ (Rattus norvegicus [25]): 1.43%
Average dose per organ (Rattus norvegicus [26]): 8.65%
Average dose per organ (Rattus norvegicus [27]): 0.22%
Average dose per organ (Rattus norvegicus [28]): 0.16%
Average dose per organ (Rattus norvegicus [29]): 1.39%
Average dose per organ (Rattus norvegicus [30]): 1.68%
Distribution coefficient (Rattus norvegicus [11]): 77.4
Distribution coefficient (Rattus norvegicus [12]): 389
Average dose per organ (Rattus norvegicus [31]): 8.38%
fraction unbound [14]: 0.0762
Average dose per organ (Rattus norvegicus [32]): 15.8%
Average dose per organ (Rattus norvegicus [33]): 13.3%
Average dose per organ (Rattus norvegicus [34]): 39.8%
Ratio (Rattus norvegicus [19]): 11.5%
Structure (SMILES): CCC(C)c1cc(I)cc(CNCCCN(C)C)c1O (stereo not drawn)
